GRK2 aptamer HTS: compounds blocking aptamer binding on GRK2 – biochemical, human GRK2, bead flow cytometry, HTS, primary screen; Beta-adrenergic receptor kinase 1 (Homo sapiens), P25098; FAM-aptamer displacement from GRK2; inhibition of aptamer binding, % at 10 µM; hit rate 0.59% among 330,000;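 active means inhibition of aptamer binding above 40%, roughly 3 SD of noise, on plates passing a quality check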;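 further: median bead fluorescence of bound FAM aptamer so fluorescent compounds give negative values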
Scp1 inh: Scp-1 phosphatase inhibitors, primary screen, biochemical, colorimetric, uHTS | Carboxy-terminal domain RNA polymerase II polypeptide A small phosphatase 1 (Homo … | Recombinant Scp1, phosphopeptide, malachite green phosphate absorbance | inhibition, % at 20 µM | hit rate 0.88% among 340,000 | AID 493091, 2011;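 active means inhibition above about 50% at 20 µM, limit read from the data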;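 further: plate controls were DMSO wells with enzyme for no effect and wells lacking enzyme for full effect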
Target sequence (Q9GZU7 76-261 limits assumed): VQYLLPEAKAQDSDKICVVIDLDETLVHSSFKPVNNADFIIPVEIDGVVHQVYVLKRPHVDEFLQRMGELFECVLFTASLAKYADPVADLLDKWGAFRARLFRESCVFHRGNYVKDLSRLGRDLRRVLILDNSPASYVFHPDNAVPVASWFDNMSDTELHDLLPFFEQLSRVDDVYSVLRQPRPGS
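Test system: SCP-1 phosphatase catalytic domain, residues 76-261 | Compound dosing: One concentration, 20 µM, with 1.0% DMSO | Schedule: 45 min room-temperature reaction, 5 min colour, 30 min stabiliser | Detection: Absorbance at 630 nm | Read-out basis: % inhibition of SCP-1 phosphate liberation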
STEP block: STEP phosphatase inhibitors, primary screen, biochemical, fluorescence intensity, uHTS; AID 588621, 2011; recombinant STEP, OMFP fluorogenic substrate; hit rate 0.25% among 360,000; inhibition, % at 20 µM; Tyrosine-protein phosphatase non-receptor type 5 (Homo sapiens), P54829;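 active means inhibition at 20 µM, scaled per plate between control wells, above about 37%, limit read from the data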;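 further: 0% = DMSO with enzyme and substrate and 100% = substrate only without enzyme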
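System: isolated STEP enzyme; schedule: 20 min enzyme reaction at room temperature, protected from light; medium: Bis-Tris buffer pH 6.0, 2.5 mM DTT, 0.005% Tween 20; signal: fluorescence, 480/540 nm; dosing: single compound dose of 20 µM, 1% DMSO final; also added: OMFP substrate, 25 µM final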
LMPTP block: LMPTP phosphatase inhibitors, primary screen, biochemical, fluorescence intensity, uHTS; Low molecular weight phosphotyrosine protein phosphatase (Homo sapiens), P24666; recombinant LMPTP-A, OMFP fluorogenic substrate; inhibition, % at 20 µM; hit rate 0.22% among 360,000; AID 651560, 2012;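 active means compounds that cut the enzyme signal by at least half of the control window in the single-dose screen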;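 further: plate controls were DMSO wells with enzyme plus substrate for no effect and substrate without enzyme for full effect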
Target sequence (P24666 whole entry, looked up): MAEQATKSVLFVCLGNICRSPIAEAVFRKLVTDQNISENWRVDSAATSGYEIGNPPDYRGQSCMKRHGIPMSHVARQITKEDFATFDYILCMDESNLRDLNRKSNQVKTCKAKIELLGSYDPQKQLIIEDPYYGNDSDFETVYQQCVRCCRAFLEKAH
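Test system: LMPTP-A phosphatase enzyme; input: 0.625 nM LMPTP-A final; reagent: OMFP substrate, 400 µM final; compound dosing: 20 µM single dose, 3% DMSO; incubation: 50 min dark incubation at room temperature; measured by: endpoint fluorescence intensity from OMFP dephosphorylation; measure: % inhibition relative to no-enzyme and uninhibited control wells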
SUMO1-SIM PPI: modulators of SUMO1 protein-protein interactions, primary screen, biochemical, uHTS | Small ubiquitin-related modifier 1 (Homo sapiens), P63165 | SUMO1 binding to a labelled peptide, TR-FRET, 1 h | inhibition, % at 20 µM | hit rate 0.33% among 360,000 | AID 602429, 2012; in the data active means inhibition above about 37%
Target sequence (P63165 whole entry, looked up): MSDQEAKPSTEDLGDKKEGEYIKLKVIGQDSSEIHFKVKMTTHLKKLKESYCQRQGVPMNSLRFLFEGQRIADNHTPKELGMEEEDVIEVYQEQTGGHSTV
DNMT1 block: human DNMT1 methyltransferase inhibitors, primary screen, biochemical, molecular beacon, fluorescence, HinP1I cleavage, uHTS | DNA (cytosine-5)-methyltransferase 1 (Homo sapiens), P26358 | inhibition (reported as % activation of signal), % at 10 µM | hit rate 0.83% among 360,000 | AID 588458, 2011; in the data active means inhibition above about 50%
GRK2 inh confirm: GRK2 aptamer-displacing inhibitors, retest, confirmation, biochemical, cherry pick 1, bead flow cytometry; shares compounds with GRK2 aptamer HTS; bead-bound GRK2, FAM-aptamer displacement; hit rate 4% among 2,000; aptamer displacement, % at 10 µM;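 active means aptamer displacement above 40%, near three times the noise of non-fluorescent compounds, on plates passing quality checks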;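 further: negative values mostly reflect intrinsic compound fluorescence rather than true enhancement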
Aptamer quench: fluorescent aptamer quenching in GRK2 counter-screen dose response | shares compounds with GRK2 aptamer HTS | Fluorescent RNA aptamer beads, flow cytometry; hits give high values | fluorescence change (kMESF span), kMESF (no concentration beside the values) | 110 tested, under 10 active;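 active means compounds whose bead fluorescence drops by more than 37 kMESF across the dose range, marking them as dye quenchers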
FAM quench CP1: quenches fluorescent RNA aptamer, GRK2 hit artifact. shares compounds with GRK2 aptamer HTS. Carboxyfluorescein RNA aptamer on beads, flow cytometry quenching; hits give low values. fluorescence response (% of DMSO), % at 10 µM. 2,000 tested, under 10 active;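 active means compounds that quench the bead-bound fluorescent RNA probe, cutting fluorescence to under half of the solvent control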;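 further: counterscreen run without GRK2 so only probe quenching by compound is measured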
GRK2 confirm 2: GRK2 aptamer-displacing inhibitors, hit retest, confirmation, biochemical, cherry pick 2, bead flow cytometry. shares compounds with GRK2 aptamer HTS. bead-bound GRK2, FAM-aptamer displacement. inhibition of aptamer binding, % at 10 µM. 360 tested, under 10 active. AID 504782, 2011;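 active means inhibition of aptamer binding above 40%, about triple the noise seen with nonglowing compounds, on plates passing quality control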;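 further: negative values mostly come from compounds that fluoresce themselves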
FAM quench CP2: aptamer fluorescence quenching in GRK2 counter-screen | shares compounds with GRK2 aptamer HTS | carboxyfluorescein RNA aptamer beads, flow cytometry quenching; hits give low values | fluorescence response vs DMSO, % at 10 µM | 360 tested, under 10 active | AID 588494;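 active means response vs DMSO under 50%, meaning signal dropped by over half, treated as fluorescence quencher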;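 further: labelled aptamer on streptavidin beads without GRK2 as a quench counter-screen; 100% = bead fluorescence of DMSO wells and lower means quenching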
* hit, by the source's call; · = no result shown. A selection: hits, their analogues and other compounds. The true share with any hit is near 2.1%.

SMILES	GRK2 aptamer HTS	Scp1 inh	STEP block	LMPTP block	SUMO1-SIM PPI	DNMT1 block	GRK2 inh confirm	FAM quench CP1	others
Cc1ccc([C@H]2C[C@@H](n3cc(COC(=O)c4ccccc4)nn3)[C@H](O)CN2C(=O)C2CCCCC2)cc1	·	·	-3	0	-2	-2	·	·
CN(C)c1ccc(-c2csc(C(O)c3cccc(Cl)c3)n2)cc1 (centres undefined)	·	·	-2	0	-3	-14	·	·
CCCN1CCN(CCCNC(=O)C(CC)n2nc(C)c3sc4ccccc4c3c2=O)CC1 (centres undefined)	62*	-2	-1	-1	11	4	-2	96
COc1ccccc1-n1cnnc1SCC(=O)N1CCN(C(=O)c2ccco2)CC1	45*	-5	-2	-2	1	11	1	99
COc1ccc(-c2c(C)oc3cc(O)cc(O)c3c2=O)cc1OC	50*	-15	3	0	10	0	1	102
O=C1C2CC=CCC2C(=O)N1Cc1ccccc1Cl (centres undefined)	42*	-5	2	0	0	6	·	·	GRK2 confirm 2=19;FAM quench CP2=112
CC1(Oc2cccc(C#N)c2)CCN(Cc2ccccc2OC(F)F)C1 (centres undefined)	·	·	3	-1	3	0	·	·
N#C/C(=C/c1ccccc1)c1nn(CCO)c(N)c1C#N	0	-9	1	0	-6	-9	·	·
CC(C)C[C@H]1CNC(=O)C(=O)N1C[C@@H]1CCCN1C[C@H](CC(C)C)N1C[C@H](Cc2ccccc2)N(CCc2ccccc2)C(=O)C1=O	·	·	·	-2	1	·	·	·
COc1ncc(-c2ccc(N3C(c4ccsc4)=Cc4ccc(F)cc4C3CC(C)=O)cc2)cn1 (centres undefined)	·	·	·	2	-5	·	·	·
Cc1cccc(NC(=O)CN2C(=O)/C(=C3\SC(=S)N(CC4CCCO4)C3=O)c3ccccc32)c1 (centres undefined)	0	-5	2	1	-1	-5	·	·
CCOc1ccccc1N(C(=O)Cn1nnnc1-c1ccc(C)o1)C(CC)C(=O)NC(C)(C)C (centres undefined)	97*	-9	0	0	-1	0	-1	102
Cc1oc(-c2ccccc2Cl)nc1CS(=O)(=O)CC(=O)NCCc1ccccc1	1	-12	1	-1	4	-5	·	·
Cc1ccccc1Cn1nc(C)c(NC(=O)c2cc3n(n2)C(C(F)F)CC(C(F)F)N3)c1C (centres undefined)	98*	1	-2	-2	-1	-4	0	100
O=C(O)C1=C[C@@H](c2ccccc2)C[C@@H](OCc2ccc(CO)cc2)O1	2	0	-1	-1	4	1	·	·
O=C(NN=Cc1ccc([N+](=O)[O-])cc1)c1ccncc1	·	-5	-2	-1	-33	1	·	·
O=C(O)CC1NC(=S)N(c2ccccc2)C1=O (centres undefined)	70*	-6	-3	0	-2	2	-1	103
Cc1ccccc1-n1c(C)cc(/C=C2/C(=N)N3C(c4ccccc4)=CSC3=NC2=O)c1C	2	-8	4	2	-1	-11	·	·
CSc1nc2ncncc2[nH]1	·	-10	-1	-3	6	-6	·	·
Cc1cccc(NC(=O)CCS(=O)(=O)c2cccc3nsnc23)c1C	3	-5	8	-1	-27	-1	·	·	GRK2 confirm 2=13;FAM quench CP2=101
COc1cnn(-c2ccc(C)cc2)c(=O)c1Br	30	-6	-2	0	-3	5	0	94
COCCCNc1ccn2nc(-c3ccc(Cl)cc3)cc2n1	·	·	2	3	16	-6	·	·
COc1ccc(NC(=O)C2Cc3c(-c4ccc(NC(C)=O)cc4)ccnc3O2)cc1OC (centres undefined)	·	·	-3	-2	-3	3	·	·
O=C(O)c1ccc(-c2ccc(/C=c3/sc4nc5ccccc5n4c3=O)o2)cc1Cl	80*	98*	90*	14	39*	106*	60*	94	Aptamer quench=10
CCCN(CCC)S(=O)(=O)c1ccc(C(=O)NCc2ccco2)cc1	64*	-10	-1	0	6	6	-2	103
SMILES	GRK2 aptamer HTS	Scp1 inh	STEP block	LMPTP block	SUMO1-SIM PPI	DNMT1 block	GRK2 inh confirm	FAM quench CP1	others
COc1ccc(S(=O)(=O)NCc2ccc3c(c2)OCO3)cc1C	71*	4	-3	0	3	-2	0	100
CCN(CC)CCNC(=O)CNC(=O)c1nn(-c2ccc(OC)cc2)c(=O)c2ccccc12	0	-4	1	1	-18	1	1	95
CN(C)CCCNCCCCNC(=O)/C=N/O	6	-12	-2	-13	-2	-8	·	·
O=C1OC(c2cccs2)=N/C1=C\c1ccc(-c2ccccc2Cl)o1	·	6	-6	2	15	-2	·	·
COC(=O)C1=C(C)NC(C)=C(C(=O)OC)C1C(=O)OCC(=O)Nc1ccc(C(C)=O)cc1	75*	1	-1	0	1	-2	25	93
CC1=C(C(=O)OC(C)C)C(c2cccs2)n2ncnc2N1 (centres undefined)	85*	-11	1	-2	2	4	0	100
CN(C)CCNc1ncnc2c1ncn2[C@H]1CN(Cc2cccs2)C[C@@H](CO)O1	·	·	-3	-7	-4	4	·	·
CCNc1nc(NCC)n2c(SCC(=O)Nc3ccccc3OC(F)F)nnc2n1	22	-3	-4	-2	3	-4	·	·	GRK2 confirm 2=-2;FAM quench CP2=101
O=C(O)Cc1ccc(NC(=O)c2ccc(NC(=O)c3ccco3)cc2)cc1	48*	31	3	-1	13	9	1	98
